# Compound activity deposited in PubChem by Broad Institute.
# KDM4C inh: inhibitors of human demethylase GASC-1 KDM4C; Q9H3R0; GST-KDM4C 2-372, H3K9me3 peptide, LANCE TR-FRET; inhibition, % at 12.5 µM; 96,000 compounds, 0.15% hits; AID 720574;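 active = mean replicate inhibition above about 25%, with at least 55% of replicates also reaching it, limit read from the data, passing the limit was not always enough; inconclusive = only one of those two conditions met; inactive = neither condition met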
# Target sequence (Q9H3R0 2-372 limits assumed): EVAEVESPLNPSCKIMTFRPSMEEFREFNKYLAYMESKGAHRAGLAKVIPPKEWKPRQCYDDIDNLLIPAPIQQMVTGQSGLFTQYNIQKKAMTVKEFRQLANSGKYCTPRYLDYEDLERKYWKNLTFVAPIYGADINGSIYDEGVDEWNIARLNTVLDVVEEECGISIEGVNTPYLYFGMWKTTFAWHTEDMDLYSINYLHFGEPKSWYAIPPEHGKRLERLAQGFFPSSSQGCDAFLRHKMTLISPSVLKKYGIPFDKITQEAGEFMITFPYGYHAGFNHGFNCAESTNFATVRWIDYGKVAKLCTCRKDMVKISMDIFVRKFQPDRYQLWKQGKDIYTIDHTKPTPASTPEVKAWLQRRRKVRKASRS
#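 System: N-terminal GST-fused human GASC-1 (KDM4C) fragment, residues 2-372; amount: enzyme final amount 10 nM; incubation: reaction 30 min RT, detection step 1 h RT; medium: HEPES buffer, pH 7.5, plus ascorbate; technique: LANCE TR-FRET, Eu antibody, ULight-streptavidin, EDTA, ex 340 nm, em 618/671 nm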
# IDH1 R132H inh: inhibitors of human IDH1 R132H; O75874; IDH1 R132H reductase, diaphorase/resazurin fluorescence, 60 min; inhibition, % at 10 µM; 70,000 compounds, 0.18% hits; AID 624101; in the data active = inhibition above about 34%; inconclusive = no clear call, values can overlap the other calls; inactive = below about 11%;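 also: 0% = DMSO and 100% = no enzyme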
# Target sequence (O75874 whole entry R132H): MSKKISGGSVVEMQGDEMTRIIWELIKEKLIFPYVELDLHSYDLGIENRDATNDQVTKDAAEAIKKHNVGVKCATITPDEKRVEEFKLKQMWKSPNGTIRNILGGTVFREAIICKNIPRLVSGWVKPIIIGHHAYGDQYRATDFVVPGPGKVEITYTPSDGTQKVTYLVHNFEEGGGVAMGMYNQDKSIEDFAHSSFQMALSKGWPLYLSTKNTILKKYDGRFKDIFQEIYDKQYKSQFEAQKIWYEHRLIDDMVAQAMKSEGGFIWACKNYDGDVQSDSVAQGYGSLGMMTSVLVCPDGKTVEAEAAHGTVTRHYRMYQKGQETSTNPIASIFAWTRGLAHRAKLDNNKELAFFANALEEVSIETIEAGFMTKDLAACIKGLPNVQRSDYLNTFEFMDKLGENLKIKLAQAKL
# T cruzi growth-1: T. cruzi proliferation inhibition. T. cruzi beta-gal in NIH3T3, GalScreen luminescence, 90 h. inhibition, % at 8.34 µM. 77,000 compounds, 5.9% hits;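 active = mean inhibition above about 93%, with at least 55% of replicates each passing it, limit read from the data, passing the limit was not always enough; inconclusive = only one of those two conditions holds; inactive = neither condition holds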
# T cruzi growth-2: blocks T. cruzi growth in NIH3T3 host cells; inhibition, % at 8.35 µM; shares compounds with T cruzi growth-1; T. cruzi beta-gal in NIH3T3, GalScreen luminescence, 90 h; 5,600 compounds, 72% hits;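 active = mean replicate inhibition above about 95% and at least 55% of replicates individually reaching it, limit read from the data; inconclusive = only one of the two criteria is met; inactive = neither criterion is met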
# T cruzi growth-3: inhibitors of T. cruzi proliferation; shares compounds with T cruzi growth-1; T. cruzi beta-gal in NIH3T3, GalScreen luminescence, 90 h; inhibition, % at 2.09 µM; 5,600 compounds, 21% hits;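 active = mean inhibition above about 95%, with at least 55% of replicates also reaching it, limit read from the data; inconclusive = meets just one of the two conditions; inactive = meets neither condition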;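 also: plate controls were neutral control median for no effect and positive control median for full effect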
# NIH3T3 tox: NIH/3T3 (mouse) viability loss. shares compounds with T cruzi growth-1. NIH/3T3 viability, CellTiter-Glo ATP luminescence, 90 h. cytotoxicity (signal decrease), % at 8.35 µM. 5,600 compounds, 14% hits;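 active = mean signal decrease across replicates above about 35% based on untreated-well scatter, with enough replicates individually passing, limit read from the data; inconclusive = no rule stated though some were filed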;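 also: 0% = median of neutral control wells and 100% = median of positive control wells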
# NIH3T3 tox 2: NIH/3T3 (mouse) viability loss | shares compounds with T cruzi growth-1 | NIH/3T3 viability, CellTiter-Glo ATP luminescence, 90 h | inhibition, % at 24.9 µM | 5,600 compounds, 56% hits;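 active = mean loss of cell viability signal at or above a set limit, and enough replicates individually reaching it; inconclusive = meets only the mean limit or only the replicate share; inactive = meets neither condition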;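 also: 0% = median of neutral control wells and 100% = median of positive control wells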
# Numbers without * were called inactive; ? = inconclusive; . = no result given. The entries come from a sample that favours hits as a whole.
SMILES,KDM4C inh,IDH1 R132H inh,T cruzi growth-1,T cruzi growth-2,T cruzi growth-3,NIH3T3 tox,NIH3T3 tox 2
C[C@H]1CCCCO[C@@H](CN(C)S(=O)(=O)c2cccs2)[C@@H](C)CN([C@@H](C)CO)C(=O)c2cc(NC(=O)Nc3ccc(F)cc3)ccc2O1,-0.5,-1.9,98.5*,108.8*,58.8,17.6,27.3*
C[C@H](CO)N1C[C@H](C)[C@H](CN(C)C(=O)Cc2ccccn2)Oc2cc(C#Cc3ccccc3)ccc2S1(=O)=O,-0.6,2.4,103.8*,101.3*,26.9,27.8,24.5
O=C(c1ccc(F)cc1)N1CCCCN2[C@H](C1)[C@@H](c1ccc(/C=C/c3ccccc3)cc1)[C@@H]2CO,-0.7,.,98.8*,108.9*,78.7,33.1,31.7*
Cc1ccnc(SCC(=O)Nc2ccc(Br)cc2F)n1,.,-0.2,.,.,.,.,.
CS(=O)(=O)N(CC(=O)Nc1ccc(Br)cc1)c1cccc(C(F)(F)F)c1,.,-0.4,.,.,.,.,.
CC(C)(Oc1ccc(Cl)cc1)C(=O)NCc1ccccn1,.,-0.7,.,.,.,.,.
Cc1cccc(S(=O)(=O)N2CCCCN3[C@H](CO)[C@@H](c4ccc(C#CC(C)C)cc4)[C@@H]3C2)c1,1.2,.,117.5*,101.1*,98.2*,10.3,49.4*
O=S(=O)(c1ccccc1F)N1CCCCN2[C@H](C1)[C@H](c1ccc(-c3ccncc3)cc1)[C@@H]2CO,-0.6,.,96.3*,111.6*,53.7,7.0,10.2
C[C@@H]1CN([C@H](C)CO)C(=O)c2cccc(NC(=O)NC3CCCCC3)c2O[C@@H]1CN(C)Cc1ccc(Oc2ccccc2)cc1,0.1,1.1,48.5,.,.,.,.
C[C@H](CO)N1C[C@H](C)[C@H](CN(C)C(=O)Nc2ccc(C(F)(F)F)cc2)Oc2c(NC(=O)c3nc4ccccc4s3)cccc2C1=O,0.0,.,?,102.7*,87.0,44.6*,80.0*
O=C(C[C@H]1CC[C@H]2[C@@H](COC[C@@H](O)CN2S(=O)(=O)c2cccc(F)c2)O1)Nc1ccc(-c2ccccc2)cc1,-0.6,.,74.4,.,.,.,.
CC(Sc1nc(N)c2c3c(sc2n1)COC(C)(C)C3)C(=O)Nc1ccccc1 (stereo not given),.,0.1,.,.,.,.,.
CCCC#Cc1ccc2c(c1)O[C@@H](CN(C)C(=O)c1ccccc1)[C@@H](C)CN([C@H](C)CO)S2(=O)=O,1.5,0.1,78.3,.,.,.,.
C/C=C/c1ccc([C@@H]2[C@@H](CO)N(c3ncc(CC)s3)[C@H]2C#N)cc1,-0.5,.,99.0*,78.4,57.9,1.6,12.3
CCCC[C@H](O)[C@@H]1CC(OC)=CC(=O)O1,.,0.5,.,.,.,.,.
C[C@@H]1CN([C@@H](C)CO)C(=O)Cc2cc(N(C)C)ccc2O[C@H]1CN(C)Cc1ccc(Oc2ccccc2)cc1,7.5,0.1,111.3*,91.2,114.7*,7.4,105.5*
O=C1CCC(=O)N(O)CCCCCNC(=O)CCC(=O)N(O)CCCCNC(=O)CCC(=O)N(O)CCCCN1,.,0.2,.,.,.,.,.
CCCC#Cc1ccc2c(c1)O[C@@H](CN(C)S(=O)(=O)c1cccc(F)c1)[C@@H](C)CN([C@@H](C)CO)S2(=O)=O,-1.9,0.4,121.5*,104.9*,102.4*,19.6,83.8*
CC(C)CC#Cc1ccc2c(c1)O[C@@H](CN(C)C(=O)NC(C)C)[C@@H](C)CN([C@@H](C)CO)S2(=O)=O,-2.1,-0.3,54.7,.,.,.,.
C[C@@H]1CCCCO[C@H](CN(C)C(=O)CCC(F)(F)F)[C@H](C)CN([C@@H](C)CO)C(=O)c2cc(N(C)C)ccc2O1,0.1,-1.2,67.2,.,.,.,.
COc1ccc(C(=O)CC2(O)C(=O)N(Cc3ccc(C)cc3)c3ccc(Cl)cc32)cc1[N+](=O)[O-] (stereo not given),.,-0.8,.,.,.,.,.
C[C@H](CO)N1C[C@H](C)[C@@H](CN(C)Cc2ccc3c(c2)OCO3)Oc2cc(C#CCN(C)C)ccc2S1(=O)=O,-0.4,0.5,102.7*,110.1*,57.7,?,104.6*
CCC(=O)N1CC[C@@H]2[C@H]1c1cc(C#Cc3cccc(F)c3)ccc1N(C)[C@H]2CO,0.0,.,100.6,.,.,.,.
COc1ccc(S(=O)(=O)N2CCCCN3[C@@H](CO)[C@@H](c4ccc(-c5cccnc5)cc4)[C@@H]3C2)cc1,-1.1,.,72.2,.,.,.,.
C=CCN(CC=C)C(=O)Cc1ccc(Br)cc1,.,1.1,.,.,.,.,.
SMILES,KDM4C inh,IDH1 R132H inh,T cruzi growth-1,T cruzi growth-2,T cruzi growth-3,NIH3T3 tox,NIH3T3 tox 2
C[C@@H]1CCCCO[C@H](CN(C)S(=O)(=O)c2ccc(Cl)cc2)[C@H](C)CN([C@@H](C)CO)C(=O)c2cc(N(C)C)ccc2O1,-0.9,1.7,86.3,.,.,.,.
C[C@H]1CN([C@@H](C)CO)S(=O)(=O)c2ccc(C#Cc3cccc(F)c3)cc2O[C@H]1CN(C)S(=O)(=O)c1ccccc1F,0.2,0.0,111.3*,106.1*,72.1,22.1,?
C[C@@H]1CN([C@@H](C)CO)C(=O)c2cc(NC(=O)C3CCCCC3)ccc2O[C@@H]1CN(C)Cc1ccc(Cl)c(Cl)c1,1.1,1.5,?,103.0*,94.5,11.7,39.3*
CCCC(=O)Nc1ccc2c(c1)OC[C@@H](C)N(C(=O)c1ccccc1F)C[C@H](C)[C@@H](OC)CN(C)C2=O,-0.8,0.3,-15.8,.,.,.,.
C[C@H](CO)N1C[C@H](C)[C@H](CN(C)S(=O)(=O)c2cccs2)OCc2ccccc2-c2ccccc2C1=O,1.5,-1.2,11.2,.,.,.,.
O=C(C1CCC1)N1CCCCN2[C@@H](CO)[C@H](c3ccc(C#CC4CCCC4)cc3)[C@@H]2C1,.,.,98.1*,103.9*,92.5,40.3*,104.8*
C[C@H](CO)N1C[C@H](C)[C@@H](CN(C)Cc2ccncc2)Oc2cc(-c3ccncc3)ccc2S1(=O)=O,-2.2,.,115.8,.,.,.,.
C[C@@H]1CCCCO[C@H](CN(C)C(=O)Nc2ccc(F)cc2)[C@@H](C)CN([C@H](C)CO)C(=O)c2cc(NC(=O)Nc3cccc4ccccc34)ccc2O1,-1.3,.,72.4,.,.,.,.
CC(C)NC(=O)Nc1ccc2c(c1)C(=O)N([C@@H](C)CO)C[C@@H](C)[C@@H](CN(C)C(=O)NC1CCCCC1)OCCCC[C@H](C)O2,-0.9,1.1,5.3,.,.,.,.
COC(=O)C[C@@H]1C[C@@H]2c3cc(NC(=O)Nc4ccc(C(F)(F)F)cc4)ccc3O[C@@H]2[C@H](CO)O1,-5.6,0.0,94.8,.,.,.,.
COc1ccc(S(=O)(=O)N(C)C[C@@H]2Oc3c(NC(=O)Nc4cccc5ccccc45)cccc3C(=O)N([C@@H](C)CO)C[C@H]2C)cc1,-0.6,2.3,.,.,.,.,.
COc1ccc(NC(=O)CSc2nc(C)c3c(n2)CCCC3)c([N+](=O)[O-])c1,.,-0.1,.,.,.,.,.
